Measurements reported in the RNAGym collection of RNA variant scans (doi:10.1126/science.aae0568).
Variants at the floor of the assay were thinned out.

B1: tRNA (parent)
chain: GUUCCGUUGGCGUAAUGGUAACGCGUCUCCCUCCUAAGGAGAAGACUGCGGGUUCGAGUCCCGUACGGAACG

Variants of: B1
Assay: yeast fitness relative to wild type (ratio to wild type); higher = fitter; tRNA-Arg(CCU), competitive growth, 37 C, YPD
Method in brief: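 Amplicons of the tRNA-Arg(CCU) gene were sequenced, 100-nucleotide paired-end, from the start population and from each end population of a pooled yeast competition. The competition, in six parallel replicates, lasted 24 hours in YPD at 37°C. Fitness relative to wild type was calculated from changes in genotype frequencies. Genotypes had to have ≥ 100 starting reads, and estimates < 0.5 were set to 0.5.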

Point of comparison: GUUCCGUCGGCGUAGUGGUAACGCGUCUCCCUCCUAAGGAGAAGACUGCAGGUUCGAGUCCCGUACGGAACG [U8C A15G G50A], yeast fitness 0.674. Against it:
- GUUCCGUUGGGGUAAAGGUAACGCGUCUCCCUCCUAAGGAGAAGACUGCGGGUUCGAGUCCCGUACAGAACG [C11G U16A G67A] — lower, 0.536
- GUUCCGUUGGCGCUAUGGUAACGCGUCUCCCUCCUAAGGACAAGACUGCGGGUUCGAGUCCCGUACGGAACG [U13C A14U G41C] — lower, 0.603
- GUUCCGUUGGCGUAAUGGUAACGCGUCUCCCUCCUAAGGAGAAGACUGCCCGUUCAAGUCCCGUACGGAACG [G50C G51C G56A] — lower, 0.602
- GAUCCGAUGGCGUAAUGGUAACGCGUCUCCCACCUAAGGAGAAGACUGCGGGUUCGAGUCCCGUACGGAACG [U2A U7A U32A] — lower, ≤ 0.5
- GUUCCGUUGGCGUAAAGGUAACGUGUCUCCCUUCUUAGGUGAAGACUGCGGGUUCGAGUCCCGUACGGAACG [U16A C24U C33U A36U A40U] — lower, ≤ 0.5
- GUUCCGUUGGCGUAAUGGUAACCCGUCUACCUCCUAAGGAGAAAACUGCGGGUUCGAGUCCCGUACGGAACG [G23C C29A G44A] — lower, 0.608
- GUUCCCUUGGUGUAAUGGCAAAGCGUCUCCCUCCCAAGGAGAAGACUGCGGGUUCGAGUCCCGUACGGUACG [G6C C11U U19C C22A U35C A69U] — lower, ≤ 0.5
- GUUCCGUUGGCGUAAUGGUAACGCGUCACCUUCCUAAGGAGAAGACUGCGGGUUCGAGUCCCGUUCGGAACG [U28A C31U A65U] — lower, 0.546
- GUUCCGUUGGAGUAAUGGUAACGCGUCUCCCUCCUAAGGAGAAGACUGCGGGUUCGAAUCCCGUACGAUUCG [C11A G58A G68A A69U A70U] — lower, ≤ 0.5
- GUUCCGUUGGCGUGAUGGUAACGCGUCUCCCUUCUAAAGAGAAGACUGCGGGUUUGAGUCCCGUACGGAACG [A14G C33U G38A C55U] — lower, ≤ 0.5
- GUUCCGUUGGCGUAAUGGUAACGCGUCUCCCUCCUAAGGAGAAGACUACGGGUUCGAGUCUCGUACGGACCG [G48A C61U A70C] — higher, 0.989
- GUUCCGUUGGCGUGAUGGUAUCGCGUCUCCCUCCUAAGGACAAGACUGCGGGUUCGAGUCCCGUACGGAACG [A14G A21U G41C] — lower, ≤ 0.5
- GUUCGGUUGGCGUAAUGGUAACGUGUCUCCCUUCUAAGGAGAAGACUGCGGGUUCGUGUCCCGUACGGUACG [C5G C24U C33U A57U A69U] — lower, ≤ 0.5
- GUUCCGUUGGCGUAAUGGUAACGCGUCUCCCUCCUACGGAGAAGACUGCGGGUUGGAGUCCCGUACGCAACG [A37C C55G G68C] — lower, 0.556
- GUUCCGUUGGCAUAAUGGUAACGCGUGUCCCUCCUAAGGAGAAGACUGCGGGUUCGAGUCCCGUACGGCACG [G12A C27G A69C] — lower, ≤ 0.5
- GUUCCGUUGGCGUAAUGGUAACGCAUCUCCCUCCUAAGGAGAAGGCUGCGGGUUCGAGUCCCGUACGGAACG [G25A A45G] — higher, 0.961
- GUUCCGUUGGCGUAAUGGUUACGCGUCUUCCUCCUAAGGAGAAGACUGCGGGUUCGAGUCCCGUACGGAACG [A20U C29U] — higher, 0.714
- GUUCCCUUGGCGUAAUGGUAACGCGUCUCCCUCGUAAAGAGAAGACUGCGGGUUCGAGUCCCGAACGGAACG [G6C C34G G38A U64A] — lower, ≤ 0.5
- GAUCCGUUGGCGUAAUGGUAACGCGUCUCCCUCUUAAGGAGAAGACUGCGGGUUCGAGUCCCGUACGGAACG [U2A C34U] — higher, 0.743
- GUUGCGUUGGCGUAAUGGUAACGCGUCUCCCUUCUAAGGAGAAGUCUGCGGGUUCGAGUGCCGUACGGAACG [C4G C33U A45U C60G] — lower, ≤ 0.5
- GUUUAGUUGGCGAAAUGGUAACGCGUCUCCUUCUUAAGGAGAAGACUGCGGGUUAGAAUCCCGUACGGAACG [C4U C5A U13A C31U C34U C55A G58A] — lower, ≤ 0.5
- GUUCCGUUGGCGUAAUGGUAACGCAUCUCUCUCCUAAGGAGAAGACUGCGGGUUCGAGUGCCGUACGGAACG [G25A C30U C60G] — lower, 0.541
- GUUCCGUUGGCGUAAUGGUAACGCGUCUCCCUCGUAAGGAGAAGACUGCGGGUUUGAAUCCCGUACGGAACG [C34G C55U G58A] — lower, ≤ 0.5
- GUUCAGUUGGCGUAAUGGUAACGCGUCUCCCUCCUAACGAGGAGACUGCGGGUUCGAGUCCCGUACGGAACG [C5A G38C A42G] — lower, 0.582
- GUUCCGUUGGCGUAAUGGUAACGCGUCUCCCUCCGAAGGAGAAGACUGGGGGUUCGAGUCCCGUCCGGAACG [U35G C49G A65C] — lower, ≤ 0.5
- GUUCCGUUGGUGUAGUGGUAACGCGUCUCCCUCCUAAGGAGAAGGCUGCGGGUUCGAGUCCCGUACGGAACG [C11U A15G A45G] — lower, 0.599
- GUUCCGUUGGCGUAAUGGUAACGCGUCUCCAUCCUAAGGAGAAGACUGCGGGUUCGAGUCCCGUACGGAGCG [C31A A70G] — higher, 0.811
- GUUCCGUUGGUGUAAUGGUAUCGCGUCUCCCUCCUAAGGAGAAGACUGCGGGUUCGAGUCCCGUACGGGACG [C11U A21U A69G] — higher, 0.712
- GUUCCGUUGGCGUAAUGGUAACGCGCCUCCCUCCUAAGGAGAAGACUGCGGGUUCGACUCCCGUACGGCACG [U26C G58C A69C] — higher, 0.697
- GUUCCGUUAGCGUAAUGGUAACGCGUUUCCCUCCUAAGGAGAAGACUGCGGGUUCAAGUCCCGUACAGAACG [G9A C27U G56A G67A] — lower, ≤ 0.5
- GUUCCGUUGGCGUAAUGAUAACGGGUUUCCCUCCUAAGGAGAAGACUGCGGGUUCGAGUCCUGUACGGACCG [G18A C24G C27U C62U A70C] — lower, ≤ 0.5
- GUUACGUUGGCGUAAUGGUAUCGCGUCUCCCUCCUAAGGAGAGGACUGCGGGUUCGAGUCCAGUACGGAACG [C4A A21U A43G C62A] — lower, ≤ 0.5
- GUUCAGUUGGCGUAAUAGUAACGCGUCUCCCUCCUAAGGAGAAGACUGCGGGUUCGAGUCCCGUACGGAACG [C5A G17A] — higher, 0.851
- GUUACGUUGGCGUAAUAGUAACGCGUCUCCCUCCUAAGGAAAAGACUGCGGGUUCGCGUCCCGUACGGAACG [C4A G17A G41A A57C] — lower, ≤ 0.5
- GUUCCGUUGGCGUAAUGGUAGCGCGUCUCCCUCCUAAGGAGAAGGCUGCGGGUUCGAGUCCCGUCCGGAACG [A21G A45G A65C] — higher, 0.977
- GUUCCGUUGGCGUAAUGGUAACGCGUCUGCCUUCUAAGGAGAAGACCGCGGGUUCGAGUCCCGUACGGAACG [C29G C33U U47C] — lower, ≤ 0.5
- GUUCCGUUGGCGUUAUGGUAACGCGUCUCCCUCCUCAGGAGAAGACUGCGGGUUCGAGUCCCGUACGGAACG [A14U A36C] — lower, 0.586
